High-throughput results as filed in PubChem.
STAT3 blocker – reduces IL-6 driven STAT3 reporter signal. U3A cells, IL-6 STAT3-luciferase reporter, luminescence; host cell line lacks STAT1. inhibition, % at 5.5 µM. 0.89% of 190,000 active;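 active = inhibition above the mean inhibition across all screened compounds plus 3 SD, cut at about 44% in these data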
STAT3 activator – STAT3 signaling activation; U3A cells, IL-6 STAT3-luciferase reporter, luminescence; 100% = signal with IL-6 EC80 alone; activation (% of control), % at 5.6 µM; 0.91% of 190,000 active;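 active = activation above the screen-wide mean of compound activation plus 3 SD, cut at about 130% in these data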
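Assay system – human STAT1-deficient U3A cells with stable STAT3-luciferase reporter · Also added – IL-6 (33 ng/mL) · Schedule – compound 1 h, then IL-6 6 h at 37 °C · Technique – reporter luminescence signal · Evaluation – % activation versus median of IL-6-stimulated wells · Benchmarks – IL-6-only wells as 100% reference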
STAT1 inh – STAT1 signaling inhibition | NIH 3T3 STAT1-luciferase reporter, IFN-gamma, luminescence | AID 920 | inhibition, % at 5.5 µM | 0.35% of 200,000 active;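 active = inhibition above a set limit, the mean inhibition across all tested compounds plus 3 SD, cut at about 34% in these data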
TNF necrop inh – TNF-alpha cell death inhibition in Jurkat FADD-/- cells; Jurkat FADD-/- TNF necroptosis rescue, ATP luminescence, 24 h; 0 = TNF only, 100 = no-TNF cells; activation (protection from cell death), % at 10 µM; 0.068% of 220,000 active;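 active = activation, meaning protection from cell death, of at least 50% relative to plate controls; inactive = activation below 50%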;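 also: necroptosis triggered by 40 ng/mL TNF-alpha added together with compound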
L929 necroptosis – blocks zVAD induced death of L929 cells; L929 zVAD necroptosis rescue, ATP luminescence, 24 h; with zVAD 60 µM; viability rescue, % at 10 µM; 0.38% of 220,000 active;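 active = activation, scaled between plate controls, above about 75%, limit read from the data; inactive = activation under that limit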
zVAD death conf – confirmed blocker of zVAD induced death in L929 cells. shares compounds with L929 necroptosis. L929 zVAD-induced necroptosis rescue, ATP luminescence, 24 h. activation (protection from necroptosis), % at 10 µM. 16% of 760 active;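 active = mean protection from necroptosis of at least 50% over duplicate tests; inactive = mean protection below 50%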
Large screens that a line does not name were inactive (follow-up assays come after a bar, where shown); ! = a repeat was not active. Sampled rows, rich in hits. Any-hit rate of the full collection: about 2.1%.

COc1ccc(OCCSc2nc(C)c(Cc3ccccc3)c(=O)[nH]2)cc1	none
Cc1ccc2nc(NC(=O)C3CCN(S(=O)(=O)c4cccnc4)CC3)sc2c1	L929 necroptosis 80 | zVAD death conf inactive
Cc1nc(NS(=O)(=O)c2ccccc2)sc1NC(=O)Nc1ccc(Cl)cc1	none (no result: STAT3 blocker, STAT3 activator, STAT1 inh)
CC(=O)c1c(C)[nH]c(C(=O)OCC(=O)Nc2cccc(S(=O)(=O)N3CCCC3)c2)c1C	none
Cc1cc(NCCCN2CCOCC2)n2ncc(-c3ccc(Cl)cc3)c2n1	L929 necroptosis 84 | zVAD death conf inactive
O=C(/C=C/c1ccc2ccccc2n1)N1CCN(S(=O)(=O)c2ccccc2F)CC1	L929 necroptosis 84 (no result: STAT3 blocker, STAT3 activator, STAT1 inh) | zVAD death conf inactive
Cc1nn(C)c(C)c1CN(C)S(=O)(=O)c1ccc(F)cc1	none
COc1cc2[nH]c3c(Cl)ncnc3c2cc1OC	L929 necroptosis 77 | zVAD death conf inactive
NS(=O)(=O)c1cccc(NC(=O)Nc2ccc(Cl)cc2)c1	L929 necroptosis 75 (no result: STAT3 blocker, STAT3 activator, STAT1 inh) | zVAD death conf inactive
O=C(Nc1ccc(Cl)c(Cl)c1)c1cccc(S(=O)(=O)NCc2cccnc2)c1	L929 necroptosis 77 | zVAD death conf inactive
COc1ccc2nc(NC(=O)C3CCN(S(=O)(=O)c4cccnc4)CC3)sc2c1	L929 necroptosis 88 | zVAD death conf inactive
CCN(c1ccccc1)c1nc(C#N)nc(N(CC)c2ccccc2)n1	none (no result: STAT3 blocker, STAT3 activator, STAT1 inh)
C=CCn1c(SCC(=O)NCc2ccc3c(c2)OCO3)nnc1-c1cccnc1	none
O=[N+]([O-])c1ccc2c(c1)ncn2-c1ccccc1	L929 necroptosis 83 | zVAD death conf inactive
CC(C)(C)c1ccc(NC(=O)COC(=O)C2(C)CC2(Cl)Cl)cc1 (centres undefined)	L929 necroptosis 77 | zVAD death conf inactive
CCN1CCN(CCNC(=O)C2CCCN(Cc3nc(-c4cccc(Cl)c4)oc3C)C2)CC1 (centres undefined)	none
Cc1cccc(NC(=O)Nc2ccc(S(N)(=O)=O)cc2)c1	none (no result: STAT3 blocker, STAT3 activator, STAT1 inh)
COc1cc(NC(=O)c2ccccc2C)c(OC)cc1NC(=O)CN1CCOCC1	none
Cc1cccc(NC(=O)CN2C(=O)S/C(=C\c3ccc(O)c([N+](=O)[O-])c3)C2=O)c1	none
Cc1cc(C)c(C(=O)/C=C/c2cccc3ccccc23)c(=O)[nH]1	none
Cc1nn(-c2ccccc2)c(C)c1-c1cc(C(=O)N/N=C/c2cccnc2)[nH]n1	L929 necroptosis 75 | zVAD death conf inactive
CCOC(=O)CSc1nc2cc(C(=O)NCC3CCCO3)ccc2c(=O)n1Cc1ccco1 (centres undefined)	none
CC(=O)Nc1ccc2nc(C3CC3)n(Cc3ccc(Cl)cc3)c(=O)c2c1	none
CN(C)/C=C/C(=O)c1cnc(-c2ccccc2)s1	none
Cc1ccc(NC(=O)CN2C(=O)S/C(=C/c3ccc(O)c([N+](=O)[O-])c3)C2=O)cc1C	L929 necroptosis 86 | zVAD death conf inactive
CN(C)S(=O)(=O)Oc1ccc(C(=O)Nc2cccc(C(F)(F)F)c2)cc1	L929 necroptosis 79 | zVAD death conf inactive
CCOC(=O)c1ccc2[nH]c3c(c2c1)CCCC3C(=O)OCC (centres undefined)	L929 necroptosis 75 | zVAD death conf inactive
COc1ccc2nc(NC(=O)C3CCN(S(=O)(=O)c4cccs4)CC3)sc2c1	L929 necroptosis 79 | zVAD death conf inactive
Cc1ccc(Nc2nc(-c3ccc(O)c(O)c3)cs2)nc1	L929 necroptosis 79 | zVAD death conf inactive
Cc1cc(=S)n(-c2ccccc2)n1C	none
CC(C)c1ccc(C(=O)NC(=S)Nc2ccc3[nH]c(=O)[nH]c3c2)cc1	L929 necroptosis 81 (no result: STAT3 blocker, STAT3 activator, STAT1 inh) | zVAD death conf inactive
C=C1C(=O)O[C@@H]2[C@H]1[C@@H](OC(=O)/C(C)=C/C)C/C(C)=C\C(=O)/C=C(\C)[C@@H]2O	L929 necroptosis 84 (no result: STAT3 blocker, STAT3 activator, STAT1 inh) | zVAD death conf inactive
O=C1C=C(NCc2ccccc2)CCC1	none
CCOC(=O)N1CCC(NC(=O)CS(=O)(=O)Cc2nc(-c3ccc(C)cc3)oc2C)CC1	none
COCCn1c(C)cc(C(=O)COc2ncnc3ccc(Br)cc23)c1C	none
Brc1ccc(COn2ccnc2)cc1	TNF necrop inh 61, L929 necroptosis 91 | zVAD death conf 75
COc1ccc(C(=O)OCC(=O)NC(=O)NC2CCCC2)c(O)c1	L929 necroptosis 77 | zVAD death conf inactive
CCOc1ccc2nc(NC(=O)C3CCN(S(=O)(=O)c4cnc[nH]4)CC3)sc2c1	L929 necroptosis 83 | zVAD death conf inactive
CCOC(=O)CSc1ccc2nnc(CCNS(=O)(=O)c3ccccc3)n2n1	none
Cc1ccc(NC(=O)C(=Cc2ccc(C(=O)O)cc2)C(=O)Nc2ccc(C)cc2C)c(C)c1	L929 necroptosis 85 (no result: STAT3 blocker, STAT3 activator, STAT1 inh) | zVAD death conf inactive
O=C(Nc1cccc(Cl)c1)Nc1nccs1	L929 necroptosis 82! | zVAD death conf inactive
CCOc1ccccc1NC(=S)NCCCn1ccnc1	none
Fc1ccccc1Nc1nc2c(s1)CCc1ccccc1-2	none
Nc1ccc(Nc2nc(-c3cc4ccccc4oc3=O)cs2)cc1	L929 necroptosis 80 | zVAD death conf inactive
CN1CCN(c2ccc(-c3ccnn3C(=O)Nc3ccccc3)cc2)CC1	L929 necroptosis 84 | zVAD death conf inactive
COc1ccc2nc(NC(=O)C3=NN(c4ccccc4)C(=O)CC3)sc2c1	none
O=C(COc1ccc(S(=O)(=O)N2CCOCC2)cc1)Nc1ccc(Cl)c(C(F)(F)F)c1	none
CCCCOC(=O)Cn1cnc2ccc(Br)cc2c1=O	none
CN(c1cccc(NC(=O)CSc2ccc(Cl)cc2)c1)S(C)(=O)=O	L929 necroptosis 75 | zVAD death conf inactive
COc1ccc(C(=O)Nc2ccc(S(=O)(=O)Nc3nccnc3OC)cc2)cc1	none
Cc1ccc(NP(=O)(c2ccc(N(C)C)cc2NC(=O)c2cccs2)N2CCOCC2)cc1Cl (centres undefined)	none
COc1cccc(NC(=O)Nc2cc(Cl)ccc2C)c1	L929 necroptosis 77 | zVAD death conf inactive
N#Cc1c(N)nc2c(c1-c1ccccc1)CCC2	L929 necroptosis 79 | zVAD death conf inactive
CN1C(=O)/C(=C\C(=O)c2cccs2)c2ccccc21	L929 necroptosis 86 | zVAD death conf inactive
FC(F)(F)c1cccc(Nc2cc(-c3ccccc3)nc3ncnn23)c1	none (no result: STAT3 blocker, STAT3 activator, STAT1 inh)
CCn1c2ccccc2c(=O)c2ccccc21	L929 necroptosis 80 | zVAD death conf inactive
CCOC(=O)NNc1ccc2nonc2c1[N+](=O)[O-]	none (no result: STAT3 blocker, STAT3 activator, STAT1 inh)
COc1ccc(Nc2nnc(SCC3CCCO3)s2)cc1 (centres undefined)	none
COc1ccc(C)cc1NC(=O)c1cc2c(s1)CCC2	none
CCOc1ccc(OCCSc2nc3ccccc3[nH]2)cc1	none
Cc1cc(NS(=O)(=O)c2ccc(NC(=O)C(C)N3C(=O)c4ccccc4C3=O)cc2)nc(C)n1 (centres undefined)	none
CN(c1cccc(NC(=O)c2ccc(C(C)(C)C)cc2)c1)S(C)(=O)=O	L929 necroptosis 77 | zVAD death conf inactive
C(=N\Nc1ncnc2nc[nH]c12)/c1cccs1	L929 necroptosis 77 | zVAD death conf inactive
